Activity calls are given as the source filed them. No cut-off for these calls is given here. Numbered stars: 1 amine (or outer) side, 2 acyl side, 3 side chain; on linkers, the order of the positions; unused ones are H or OH. Bridge positions count the residues as written; N and C are the ends. Square brackets hold non-standard residues; d marks the D form. Peptide text beside a SMILES is read from it. * marks the point of attachment. X1 = CC(C)(CC(=O)[*:1])S[*:2]; Mpa = O=C(O)CCS; For = O=C*
Experiments:
Rattus norvegicus [1] = assay: In vivo pressor activity by vasopressin assay in rats(inactive up to dose 2*10e-2); format: functional
Rattus norvegicus [2] = assay: (§1) In vivo oxytocin antagonistic activity […] was determined by galactogogic assay; format: functional
Rattus norvegicus [3] = assay: (§2) In vivo pressor activity by vasopressin assay in rats; format: functional
Rattus norvegicus [4] = assay: In vivo pressor activity by vasopressin assay in rats; o = inactive up to dose 2*10e-2; format: functional, organism-based
Rattus norvegicus [5] = species: Rattus norvegicus; assay: In vitro oxytocin antagonistic activity against rat uterine strips; o = inactive up to dose 2*10e-2; format: functional
In short: (§3)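 Isolated uterine strips from Wistar rats estrogenized 24-48 h beforehand, tested in Munsick's solution by the Holton method. Cumulative oxytocin dose-response curves were constructed, with antagonist added to the bath 1 min before the oxytocin curve was started. Antagonism expressed as pA2.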

Rattus norvegicus [6] = species: Rattus norvegicus; assay: In vitro oxytocin antagonistic activity against rat uterine strips; format: functional; conditions: read-out: pA2 (converted); in short: as §3
Oxytocin receptor = molecular target: T1, Oxytocin receptor (Rattus norvegicus, UniProt P70536); assay: In vitro Oxytocin receptor antagonistic activity against rat uterine strips; format: functional; conditions: read-out: pA2 (converted); in short: as §3
T1 sequence (P70536 whole entry): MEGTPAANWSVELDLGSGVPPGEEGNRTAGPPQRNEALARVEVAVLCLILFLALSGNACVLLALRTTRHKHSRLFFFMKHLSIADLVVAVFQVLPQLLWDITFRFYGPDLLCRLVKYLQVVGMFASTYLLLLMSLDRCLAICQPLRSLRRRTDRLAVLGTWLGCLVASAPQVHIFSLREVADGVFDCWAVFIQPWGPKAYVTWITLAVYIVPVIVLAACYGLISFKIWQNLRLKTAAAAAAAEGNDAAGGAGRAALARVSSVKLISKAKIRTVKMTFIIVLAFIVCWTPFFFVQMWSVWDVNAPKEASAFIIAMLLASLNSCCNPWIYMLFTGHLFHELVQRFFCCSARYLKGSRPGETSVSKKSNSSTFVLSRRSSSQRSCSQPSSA

Rattus norvegicus [7] = assay: as §2; format: functional, organism-based; conditions: read-out: pA2 (converted)
Rattus norvegicus [8] = assay: as §1; format: functional, organism-based; conditions: read-out: pA2 (converted)

Row | SMILES | Activity (Rattus norvegicus [2]) [IU mg-1] | Activity (Rattus norvegicus [3]) [IU mg-1] | other results
1 | CC[C@H](C)[C@@H]1NC(=O)[C@H](Cc2ccc(O)cc2)NC(=O)[C@@H](N)C(C)(C)SSC[C@@H](C(=O)N2CCC[C@H]2C(=O)N[C@@H](CC(C)C)C(=O)NCC(N)=O)NC(=O)[C@H](CC(N)=O)NC(=O)[C@H](CCC(N)=O)NC1=O |  |  | Activity (Rattus norvegicus [1]): 0 IU mg-1
2 | CC[C@H](C)[C@@H]1NC(=O)[C@H](Cc2ccc(O)cc2)NC(=O)CCSSC[C@@H](C(=O)N2CCC[C@H]2C(=O)N[C@@H](CC(C)C)C(=O)NCC(N)=O)NC(=O)[C@H](CC(N)=O)NC(=O)[C@H](CCC(N)=O)NC1=O | 541 | 1.44 | 
3 | CC[C@H](C)[C@@H]1NC(=O)[C@H](Cc2ccc(O)cc2)NC(=O)CCSSC[C@@H](C(=O)N2CCC[C@H]2C(=O)N[C@@H](CCCCNC=O)C(=O)NCC(N)=O)NC(=O)[C@H](CC(N)=O)NC(=O)[C@H](CCC(=O)O)NC1=O | 8 |  | 
4 | CC[C@H](C)[C@@H]1NC(=O)[C@H](Cc2ccc(O)cc2)NC(=O)CCSSC[C@@H](C(=O)N2CCC[C@H]2C(=O)N[C@@H](CCCCNC=O)C(=O)NCC(N)=O)NC(=O)[C@H](CC(N)=O)NC(=O)[C@H](CCC(N)=O)NC1=O | 517 | 101.6 | 
5 | CC[C@H](C)[C@@H]1NC(=O)[C@H](Cc2ccc(O)cc2)NC(=O)CCSSC[C@@H](C(=O)N2CCC[C@H]2C(=O)N[C@@H](CCCCN)C(=O)NCC(N)=O)NC(=O)[C@H](CC(N)=O)NC(=O)[C@H](CCC(N)=O)NC1=O | 272 | 368 | 
6 | CC[C@H](C)[C@@H]1NC(=O)[C@H](Cc2ccc(O)cc2)NC(=O)CCSSC[C@@H](C(=O)N2CCC[C@H]2C(=O)N[C@@H](CCCCN)C(=O)NCC(N)=O)NC(=O)[C@H](CC(N)=O)NC(=O)[C@H](CCC(=O)O)NC1=O | 9.1 | 0.1 | 
7 | CC[C@@H](C)[C@@H]1NC(=O)[C@@H](Cc2ccc(O)cc2)NC(=O)CCSSC[C@@H](C(=O)N2CCC[C@@H]2C(=O)N[C@@H](CCCCNC=O)C(=O)NCC(N)=O)NC(=O)[C@H](CC(N)=O)NC(=O)[C@@H](CCC(=O)O)NC1=O |  |  | Activity (Rattus norvegicus [4]): inactive; Activity (Rattus norvegicus [5]): inactive
8 | CC[C@H](C)[C@@H]1NC(=O)[C@H](Cc2ccc(O)cc2)NC(=O)CC(C)(C)SSC[C@@H](C(=O)N2CCC[C@H]2C(=O)N[C@@H](CCCCNC=O)C(=O)NCC(N)=O)NC(=O)[C@H](CC(N)=O)NC(=O)[C@H](CCC(=O)O)NC1=O (YIENCPK(For)G-NH2; linker N-5 via X1) |  |  | Kb (Rattus norvegicus [6]): 7940 nM
9 | CC[C@H](C)[C@@H]1NC(=O)[C@H](Cc2ccc(O)cc2)NC(=O)CC(C)(C)SSC[C@@H](C(=O)N2CCC[C@H]2C(=O)N[C@@H](CCCCN)C(=O)NCC(N)=O)NC(=O)[C@H](CC(N)=O)NC(=O)[C@H](CCC(=O)O)NC1=O (YIENCPKG-NH2; linker N-5 via X1) [listing 1 of 2 here] |  |  | Kb (Oxytocin receptor): 1580 nM
10 | CC[C@H](C)[C@@H]1NC(=O)[C@H](Cc2ccc(O)cc2)NC(=O)CC(C)(C)SSC[C@@H](C(=O)N2CCC[C@H]2C(=O)N[C@@H](CCCCN)C(=O)NCC(N)=O)NC(=O)[C@H](CC(N)=O)NC(=O)[C@H](CCC(=O)O)NC1=O (YIENCPKG-NH2; linker N-5 via X1) [listing 2 of 2 here] | <0.01 | 0 | 
11 | CC[C@H](C)[C@@H]1NC(=O)[C@H](Cc2ccc(O)cc2)NC(=O)CC(C)(C)SSC[C@@H](C(=O)N2CCC[C@H]2C(=O)N[C@@H](CCCCNC=O)C(=O)NCC(N)=O)NC(=O)[C@H](CC(N)=O)NC(=O)[C@H](CCC(N)=O)NC1=O (YIQNCPK(For)G-NH2; linker N-5 via X1) [listing 1 of 2 here] |  |  | Kb (Rattus norvegicus [7]): 631 nM; Kb (Rattus norvegicus [6]): 39.8 nM
12 | CC[C@H](C)[C@@H]1NC(=O)[C@H](Cc2ccc(O)cc2)NC(=O)CC(C)(C)SSC[C@@H](C(=O)N2CCC[C@H]2C(=O)N[C@@H](CCCCNC=O)C(=O)NCC(N)=O)NC(=O)[C@H](CC(N)=O)NC(=O)[C@H](CCC(N)=O)NC1=O (YIQNCPK(For)G-NH2; linker N-5 via X1) [listing 2 of 2 here] | 1.1 |  | 
13 | CC[C@H](C)[C@@H]1NC(=O)[C@H](Cc2ccc(O)cc2)NC(=O)CC(C)(C)SSC[C@@H](C(=O)N2CCC[C@H]2C(=O)N[C@@H](CCCCN)C(=O)NCC(N)=O)NC(=O)[C@H](CC(N)=O)NC(=O)[C@H](CCC(N)=O)NC1=O (YIQNCPKG-NH2; linker N-5 via X1) |  |  | Kb (Oxytocin receptor): 16.6 nM
14 | CC[C@H](C)[C@@H]1NC(=O)[C@H](Cc2ccc(O)cc2)NC(=O)CC(C)(C)SSC[C@@H](C(=O)N2CCC[C@H]2C(=O)N[C@@H](CC(C)C)C(=O)NCC(N)=O)NC(=O)[C@H](CC(N)=O)NC(=O)[C@H](CCC(N)=O)NC1=O (YIQNCPLG-NH2; linker N-5 via X1) |  |  | Kb (Rattus norvegicus [7]): 537 nM; Kb (Rattus norvegicus [6]): 115 nM
15 | CC[C@H](C)[C@@H]1NC(=O)[C@H](Cc2ccc(O)cc2)NC(=O)CCSSC[C@@H]2NC(=O)[C@H](CC(N)=O)NC(=O)[C@H](CCC(=O)NCCCC[C@@H](C(=O)NCC(N)=O)NC(=O)[C@@H]3CCCN3C2=O)NC1=O ([Mpa]YIENCPKG-NH2; disulfide 1-6; lactam 4-8) [listing 1 of 2 here] |  |  | Kb (Oxytocin receptor): 6.31 nM; Kb (Rattus norvegicus [8]): 1000 nM
16 | CC[C@H](C)[C@@H]1NC(=O)[C@H](Cc2ccc(O)cc2)NC(=O)CCSSC[C@@H]2NC(=O)[C@H](CC(N)=O)NC(=O)[C@H](CCC(=O)NCCCC[C@@H](C(=O)NCC(N)=O)NC(=O)[C@@H]3CCCN3C2=O)NC1=O ([Mpa]YIENCPKG-NH2; disulfide 1-6; lactam 4-8) [listing 2 of 2 here] |  | 0.1 | 
17 | CC[C@H](C)[C@@H]1NC(=O)[C@H](Cc2ccc(O)cc2)NC(=O)[C@@H](N)CSSC[C@@H](C(=O)N2CCC[C@H]2C(=O)N[C@@H](CC(C)C)C(=O)NCC(N)=O)NC(=O)[C@H](CC(N)=O)NC(=O)[C@H](CCC(N)=O)NC1=O [OXYTOCIN] | 450 | 3.1 | 

From ChEMBL document CHEMBL1125451, “Structure-activity studies of a novel bicyclic oxytocin antagonist” (J Med Chem, 1992)
